The text below walks through data of article PMC2756064 (Journal of medicinal chemistry, 2009).

One data set addresses T1, Cathepsin E (Homo sapiens, UniProt P14091).
T1 sequence (P14091 54-396): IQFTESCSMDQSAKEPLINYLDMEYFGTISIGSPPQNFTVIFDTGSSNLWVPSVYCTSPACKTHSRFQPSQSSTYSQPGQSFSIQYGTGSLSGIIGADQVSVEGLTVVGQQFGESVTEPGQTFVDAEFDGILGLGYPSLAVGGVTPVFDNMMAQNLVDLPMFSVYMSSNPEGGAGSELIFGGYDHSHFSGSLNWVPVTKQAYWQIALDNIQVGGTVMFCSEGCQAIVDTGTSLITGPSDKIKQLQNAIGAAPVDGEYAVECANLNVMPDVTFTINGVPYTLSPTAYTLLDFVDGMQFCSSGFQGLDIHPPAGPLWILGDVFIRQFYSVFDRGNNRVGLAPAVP
Description: Protease inhibition screen and IC50 assay, cathepsin E. In kind it is biochemical. To be noted: result in words.

Data set [1] in a line: Solubility in DMSO for dilution series. In kind it is physicochemical.
Data set [2] deals with monocyte derived dendritic cells and CD4+ T cells (allogeneic). Briefly: Allogeneic mixed lymphocyte reaction. Format: cell-based, human. The conditions noted are these: allogeneic MLR.
Data set [3] relates to monocyte derived dendritic cells and CD4+ T cells (autologous). Briefly: Autologous mixed lymphocyte reaction. To be noted: autologous MLR. Format: cell-based, human.
Another data set concerns the target TACE (Homo sapiens, UniProt P78536). Description: Protease inhibition screen and IC50 assay, TACE. Format: biochemical. The conditions noted are these: 10 μM, panel of 59 proteases.
The target of another data set is T2, ADAM10 (Homo sapiens, UniProt O14672).
T2 sequence (O14672 214-748): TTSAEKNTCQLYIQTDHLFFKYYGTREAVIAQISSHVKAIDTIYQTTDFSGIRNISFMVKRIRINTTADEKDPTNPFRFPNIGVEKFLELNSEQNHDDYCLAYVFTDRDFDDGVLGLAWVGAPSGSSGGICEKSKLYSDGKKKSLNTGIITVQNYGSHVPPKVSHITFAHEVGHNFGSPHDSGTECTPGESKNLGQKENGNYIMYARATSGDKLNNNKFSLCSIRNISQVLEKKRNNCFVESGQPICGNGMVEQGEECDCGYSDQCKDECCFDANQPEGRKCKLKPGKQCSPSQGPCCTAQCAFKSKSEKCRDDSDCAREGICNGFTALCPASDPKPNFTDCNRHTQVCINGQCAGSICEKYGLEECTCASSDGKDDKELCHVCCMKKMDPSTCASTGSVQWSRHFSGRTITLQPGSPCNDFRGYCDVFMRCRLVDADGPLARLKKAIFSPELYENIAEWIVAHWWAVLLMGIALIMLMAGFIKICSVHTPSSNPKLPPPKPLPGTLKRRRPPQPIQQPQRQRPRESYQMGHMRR
Description: Protease inhibition screen and IC50 assay, ADAM10. In kind it is biochemical. The conditions noted are these: 10 μM, panel of 59 proteases.

The subject of data set [4] is MCF7 cell lysate (cellular cathepsins D and E). Description: Inhibition of cellular cathepsins in MCF7 cell lysate. Format: biochemical.
In data set [5] the test system is human peripheral blood mononuclear cells (CD3+ T cells). Description: T cell proliferation in PBMCs in response to exogenous antigen. In kind it is cell-based. In a few lines: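 Human PBMCs were isolated from buffy coats by Ficoll-Hypaque density gradient centrifugation, washed in PBS, and checked for viability by trypan blue. They were cultured in RPMI 1640 with 2 mM L-glutamine, penicillin/streptomycin and 10% FBS, with test compound at various concentrations. Cells were antibody-stained for 30 min at 4 °C, then permeabilised for intracellular staining and fixed in 2% paraformaldehyde. Lymphocytes were gated by forward/side scatter, with 50,000 cells per sample and isotype controls.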

A further data set has as its target T3, ADAM9 (Homo sapiens, UniProt Q13443).
T3 sequence (Q13443 29-819): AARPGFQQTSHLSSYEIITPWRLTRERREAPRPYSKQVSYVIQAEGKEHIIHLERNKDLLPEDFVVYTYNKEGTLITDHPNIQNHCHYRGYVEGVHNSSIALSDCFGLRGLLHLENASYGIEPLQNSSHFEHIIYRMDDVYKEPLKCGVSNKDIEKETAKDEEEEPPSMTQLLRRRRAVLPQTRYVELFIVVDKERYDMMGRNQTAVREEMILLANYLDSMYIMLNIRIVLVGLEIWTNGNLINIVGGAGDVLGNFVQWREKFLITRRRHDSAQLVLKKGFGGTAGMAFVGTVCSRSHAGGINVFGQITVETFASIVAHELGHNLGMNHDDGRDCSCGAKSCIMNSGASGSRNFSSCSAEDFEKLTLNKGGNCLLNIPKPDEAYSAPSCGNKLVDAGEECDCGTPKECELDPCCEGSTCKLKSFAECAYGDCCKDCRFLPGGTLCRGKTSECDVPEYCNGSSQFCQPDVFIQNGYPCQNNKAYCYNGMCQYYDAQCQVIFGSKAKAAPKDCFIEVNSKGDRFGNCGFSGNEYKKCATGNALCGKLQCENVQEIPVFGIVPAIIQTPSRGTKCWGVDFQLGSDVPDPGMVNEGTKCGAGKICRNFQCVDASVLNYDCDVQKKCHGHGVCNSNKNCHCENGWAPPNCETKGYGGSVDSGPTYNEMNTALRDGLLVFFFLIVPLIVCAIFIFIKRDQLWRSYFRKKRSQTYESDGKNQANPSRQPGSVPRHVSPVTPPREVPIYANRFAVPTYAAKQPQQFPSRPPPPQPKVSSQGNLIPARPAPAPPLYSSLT
Description: Protease inhibition screen and IC50 assay, ADAM9. In kind it is biochemical. To be noted: 10 μM, panel of 59 proteases.

Square brackets hold non-standard residues; d marks the D form. Peptide text beside a SMILES is read from it. * marks the point of attachment. Hmp(2R,3S) = CC[C@H](C)[C@@H](O)C(=O)O; Sta = CC(C)C[C@H](N)[C@@H](O)CC(=O)O; NMe2Val = CC(C)[C@@H](C(=O)*)N(C)C; dNMeF = CN[C@H](Cc1ccccc1)C(=O)O; NMeQ = CN[C@@H](CCC(N)=O)C(=O)O; dHiv = CC(C)[C@@H](O)C(=O)O; Hiv = CC(C)[C@H](O)C(=O)O; Isovaleryl = CC(C)CC(=O)*

TACE, sequence (P78536 215-824): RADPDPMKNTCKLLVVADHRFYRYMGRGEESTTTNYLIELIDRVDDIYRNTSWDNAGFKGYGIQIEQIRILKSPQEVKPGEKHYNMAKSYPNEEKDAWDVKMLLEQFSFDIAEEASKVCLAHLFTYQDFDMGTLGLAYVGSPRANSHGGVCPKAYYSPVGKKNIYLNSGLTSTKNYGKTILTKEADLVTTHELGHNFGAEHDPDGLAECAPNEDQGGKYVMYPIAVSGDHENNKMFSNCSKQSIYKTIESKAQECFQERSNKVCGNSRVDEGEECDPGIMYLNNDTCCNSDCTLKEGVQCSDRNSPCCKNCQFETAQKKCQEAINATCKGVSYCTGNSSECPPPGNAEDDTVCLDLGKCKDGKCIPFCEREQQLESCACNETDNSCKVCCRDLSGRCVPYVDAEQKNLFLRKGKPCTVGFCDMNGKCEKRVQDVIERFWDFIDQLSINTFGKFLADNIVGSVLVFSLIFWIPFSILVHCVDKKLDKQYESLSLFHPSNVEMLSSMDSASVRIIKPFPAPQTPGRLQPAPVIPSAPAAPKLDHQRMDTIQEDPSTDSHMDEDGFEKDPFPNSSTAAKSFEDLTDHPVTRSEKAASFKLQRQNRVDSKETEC

Regarding `CC(C)CC(=O)N[C@H](C(=O)N[C@H](C(=O)N[C@@H](CC(C)C)[C@@H](O)CC(=O)N[C@@H](C)C(=O)N[C@@H](CC(C)C)[C@@H](O)CC(=O)O)C(C)C)C(C)C` [Pepstatin A, pepstatin A] (Isovaleryl-VV[Sta]A[Sta]-OH), the “discrimination between cathepsins D and E” value on Cathepsin E is “did not discriminate”.

Regarding `CC[C@H](C)[C@H](NC(=O)C[C@H](O)[C@H](CC(C)C)NC(=O)[C@H](CCC(N)=O)N(C)C(=O)[C@H](CC(C)C)NC(=O)[C@H](O)[C@@H](C)CC)C(=O)NCC(=O)N(C)[C@H](Cc1ccccc1)C(=O)N1CCC[C@H]1C(=O)OC` [Compound 3, grassystatin C] ({Hmp(2R,3S)}-L[NMeQ][Sta]IG[dNMeF]P-OMe), the “solubility in DMSO” value in data set [1] was “insoluble in DMSO”.

Turning to `COC(=O)[C@@H]1CCCN1C(=O)[C@@H](Cc1ccccc1)N(C)C(=O)[C@H](C)NC(=O)[C@@H](NC(=O)C[C@H](O)[C@H](CC(C)C)NC(=O)[C@H](CC(N)=O)NC(=O)[C@H](CC(C)C)NC(=O)[C@H](OC(=O)[C@@H](OC(=O)[C@H](C(C)C)N(C)C)C(C)C)C(C)C)[C@@H](C)O` [Compound 1, grassystatin A] (NMe2Val-[Hiv][dHiv]LN[Sta]TA[dNMeF]P-OMe), in data set [2], the IFN-γ production result was “significant downregulation” and the IL-17 production result is “significant downregulation”. In data set [3], the “interferon-γ (IFN-γ) in response to antigen presentation” value is recorded as “inhibit upregulation” and the “interleukin-17 (IL-17) in response to antigen presentation” value is “inhibit upregulation”. Also, the T cell proliferation result in [3] (TTc + PMA, 5 days) is reported as “reduce T cell proliferation in a dose dependent manner”. For the same compound, the “inhibitory activity in protease screen” value against TACE is “compromised activities”. At ADAM10, the “inhibitory activity in protease screen” value is “compromised activities”. Besides, in data set [4] (MCF7 lysate), the “decrease in potency compared to purified cathepsin E” value is on record as 564 fold and the “difference in IC50 compared to pepstatin A” value is on record as 100 fold. Moreover, the IC50 in data set [4] (read-out: apparent IC50, MCF7 lysate treated directly) was roughly 500 nM. In [5] (10 μM, CD3+ lymphocytes), the “T cell proliferation in response to exogenous antigen (TTc)” value is “significantly reduce”. The T cell viability result in data set [5] (same experiment, data not shown) was “unaffected”. Also, the “inhibitory activity in protease screen” value against ADAM9 was “compromised activities”.
